Reference: ChEMBL document CHEMBL1123375, “Carbocyclic puromycin: synthesis and inhibition of protein biosynthesis” (1986)
Converted amounts (≈) assume the structure as drawn.

How the values were obtained:
[1] = system: Escherichia coli; test: (§1) Kinetic constant was evaluated by using peptidyl transferase assay against Escherichia coli ribosome system
In short: (§2)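 Ac-[14C]-L-Phe-tRNA (21 pmol) prebound 8 min at 28°C to washed E. coli ribosomes (2.78 A260 units) with poly(U), 1.50 mM GTP, FWR, 20 mM Mg(OAc)2, 130 mM Tris-HCl pH 7.5, 130 mM NH4Cl. Reaction started with puromycin compound in water, run for timed intervals, then stopped with NaOH. Ethyl acetate-extracted product counted, blank-corrected. Km and Vmax by Wilkinson analysis, triplicates.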

[2] = species on record: Rattus norvegicus; test: (§3) Kinetic constant was evaluated by using peptidyl transferase assay against Rat liver ribosome system
In short: (§4)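 Ac-[3H]-L-Phe-tRNA (22 pmol) prebound 60 min at 37°C to rat liver ribosomes (4.0 A260 units) with poly(U), 1.6 mM GTP, FWR, 15 mM Mg(OAc)2, 100 mM Tris-HCl pH 7.5, 100 mM NH4Cl. Mixture added to puromycin compound, 37°C for varying times. Product extracted into ethyl acetate and counted. Km and Vmax by Wilkinson analysis.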

[3] = species on record: Rattus norvegicus; test: Substrate efficiency was evaluated by using peptidyl transferase assay against Rat liver ribosome system; assay type: functional; in short: as §4
[4] = system: Escherichia coli; test: Ratio of kinetic parameter Vmax to that of Km in Escherichia coli ribosome system; parameters: unit not given here; in short: as §2
[5] = species on record: Rattus norvegicus; test: Ratio of kinetic parameter Vmax to that of Km in Rat liver ribosome; parameters: unit not given here; in short: as §4
[6] = Compound was evaluated for the cytotoxicity by using P-388 in vitro assay against P-388 mouse lymphoid leukemia cells in 4 mL of Fischer's medium with 10% horse serum.; assay type: functional; conditions: P388, read-out: ED50 (the source's name)
In short: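 Twofold dilution series in duplicate tubes, each seeded with 4×10^5 cells, incubated 72 h at 37°C, stoppered and held at a 30° angle without agitation, rotated twice daily. Growth read by hemocytometer count, inoculum subtracted. Percent inhibition calculated against controls, ED50 derived from this.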

[7] = system: Escherichia coli; test: as §1; assay type: functional; in short: as §2
[8] = species on record: Rattus norvegicus; test: as §3; assay type: functional; in short: as §4
[9] = system: Escherichia coli; test: Substrate efficiency was evaluated by using peptidyl transferase assay against Escherichia coli ribosome system; assay type: functional; in short: as §2
[10] = species on record: Rattus norvegicus; test: Substrate efficiency was evaluated by using peptidyl transferase assay against Rat liver ribosome system.; assay type: functional; in short: as §4
[11] = species on record: Rattus norvegicus; test: Substrate efficiency of the compound was evaluated by using peptidyl transferase assay against Rat liver ribosome system; assay type: functional; in short: as §4

Row | Vmax [1] | Vmax [2] | Efficiency [3] | Ratio [4] | Ratio [5] | Km [8] | Km [1] | Km [2] | Efficiency [10] | Efficiency [11] | Structure (SMILES) | EC50 [6] | Km [7] | Efficiency [9]
1 | 1890 c.p.m. | 14200 c.p.m. | 100% | 10200 | 55700 | 255 µM |  |  |  |  | COc1ccc(C[C@H](N)C(=O)N[C@H]2[C@@H](O)[C@H](n3cnc4c(N(C)C)ncnc43)O[C@@H]2CO)cc1 [PUROMYCIN] | 0.3 µg/mL (≈ 0.636 µM) | 186 µM | 100%
2 | 644 c.p.m. | 871 c.p.m. |  | 3420 | 3160 |  | 188 µM | 276 µM | 5.7% |  | COc1ccc(CC(N)C(=O)N[C@@H]2CC[C@@H](n3cnc4c(N(C)C)ncnc43)[C@@H]2O)cc1 (stereo partly specified) | 0.8 µg/mL (≈ 1.82 µM) |  | 34%
3 | 1890 c.p.m. | 14200 c.p.m. |  | 8220 | 23300 |  |  | 610 µM |  | 42% | COc1ccc(CC(N)C(=O)N[C@H]2[C@@H](O)[C@H](n3cnc4c(N(C)C)ncnc43)O[C@@H]2C)cc1 (stereo partly specified) | 0.3 µg/mL (≈ 0.659 µM) | 230 µM | 81%
4 | 850 c.p.m. | 3720 c.p.m. | 22% | 4540 | 12400 |  |  | 300 µM |  |  | COc1ccc(CC(N)C(=O)N[C@@H]2[C@@H](CO)C[C@@H](n3cnc4c(N(C)C)ncnc43)[C@@H]2O)cc1 (stereo partly specified) | 0.3 µg/mL (≈ 0.639 µM) | 187 µM | 45%
